Laboratory results from PubChem BioAssay AID463104 (Sanford-Burnham Center for Chemical Genomics, 2010).
Among all 330,000 compounds or so, about 1,100 (0.33%) were called active.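 How the source made its calls: active means versus positive control, 20 µM dose yields 30% or more activation; inactive means the rest.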 This excerpt belongs to a sample that is enriched for actives.

Assay: activators of adaptive XBP1 UPR arm, primary screen, cell-based, CHO-XBP1 luciferase reporter, luminescence, uHTS (AID 463104);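 further: 100% = tunicamycin at 10 µg/mL and 0% = DMSO only wells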
Conditions: IRE1-XBP1 UPR activation, at 20 µM, stronger effect = higher value, percent of tunicamycin response, DMSO as zero
Method in brief: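 Material: CHO-XBP1 cells stably carrying IRE1-XBP1-driven luciferase reporter | Medium: F12 with 10% serum | Compound dosing: 20 µM single concentration, DMSO 1% | Incubation: Overnight seeding at 37 °C, 6 h compound treatment at 37 °C | Detection: Steady-Glo luminescence read | Read-out basis: % activation of reporter signal versus tunicamycin and DMSO controls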

Row | SMILES | activation
1 | Cc1nonc1NC(=O)CSc1nc2ccccc2cc1C#N | -3.02% (inactive)
2 | Cc1ccc(S(=O)(=O)/N=C(/Nc2ccccn2)c2ccc(Cl)cc2)cc1 | 1.88% (inactive)
3 | CCCCC(O)(CCCC)C(=O)NN(C(=O)CCl)c1ccccc1 | -0.49% (inactive)
4 | CCCNC(=O)CCn1nc(-c2ccccc2)c2ccccc2c1=O | 1.25% (inactive)
5 | Cc1ccc(-c2nnc(-c3ccc(NC(=O)c4cccs4)cc3)o2)cc1 | 198% (active)
6 | CCOc1ccc2nc(Cl)c(C3CC(c4ccccc4)=NN3C(=O)c3cccs3)cc2c1 (configuration not stated) | 51.3% (active)
7 | C=CC[C@@H](CC(=O)N[C@@H](CO)Cc1ccccc1)C(=O)NCCOC(=O)[C@@H](CC=C)CC(=O)OC(C)(C)C | -2.2% (inactive)
8 | COc1ccccc1N=C(C)C1=C(O)COC1=O | 0.65% (inactive)
9 | CC12CN(NC(=O)c3ccc(Cl)cc3)C3(C#N)CC1CCC23C (configuration not stated) | -2.37% (inactive)
10 | CC1CCN(Cc2nc3c(c(=O)n(C)c(=O)n3C)n2CCc2ccccc2)CC1 | -0.91% (inactive)
11 | CC(=NCc1ccc2c(c1)OCO2)C1=C(O)c2ccccc2C1=O | 1.05% (inactive)
12 | CCN(CC(=O)NCc1ccc(Cl)cc1)C(=O)CSc1ccccc1 | -3.45% (inactive)
13 | CC(C)N(C(=O)[C@H]1C[C@H](CC(=O)NCCC2=CCCCC2)C(=O)N2CCc3c([nH]c4cc(CCC(=O)N(C)C)ccc34)[C@]12C)C(C)C | -2.39% (inactive)
14 | Cc1ccc(NC(=O)c2cccs2)cc1S(=O)(=O)N(C)C | 1.24% (inactive)
15 | Cc1ccc(N2C(=O)CC(N3CCSCC3)C2=O)c(C)c1 (configuration not stated) | 2.27% (inactive)
16 | Cc1ccc(C)c(N2CCN(C(=O)CCCCCn3c(=S)[nH]c4ccc(N5CCOCC5)cc4c3=O)CC2)c1 | -5.18% (inactive)
17 | O=C(/C=C/c1ccccc1)c1ccccc1O | 78.8% (active)
18 | OC(CNCC1CCCO1)Cn1c2ccc(Br)cc2c2cc(Br)ccc21 (configuration not stated) | 69.6% (active)
19 | CCOC(=O)c1c(NC(=O)CCl)sc(C(=O)N(CC)CC)c1C | 11.5% (inactive)
20 | Cc1cc(C)c(C#N)c(SCC(=O)Nc2ccccc2)n1 | -0.84% (inactive)
21 | CCSc1nnc(-c2cc3c(s2)-c2ccccc2CC3)o1 | 3.74% (inactive)
22 | COC(=O)C1=C(O)/C(=C/c2ccc(OCC(=O)Nc3ccccc3)cc2)N=C1C | -5.1% (inactive)

Row | SMILES | activation
23 | OCCC1CN(Cc2ccccc2-c2ccco2)CCN1Cc1ccsc1 (configuration not stated) | -1.57% (inactive)
24 | Cc1cc(NC(=O)COc2ccccc2C#N)no1 | 6.89% (inactive)
25 | CC(C)(C)OC(=O)C[C@H]1C/C=C\C[C@@H](CC(=O)N[C@H](CO)Cc2ccccc2)C(=O)NC[C@@H](c2ccccc2)OC1=O | 5.5% (inactive)
26 | Cc1noc(C)c1CSCC(=O)N(CCC(C)C)c1c(N)n(Cc2ccccc2)c(=O)[nH]c1=O | -4.01% (inactive)
27 | Nc1ccc(OCC(O)C[n+]2ccc(CCS(=O)(=O)[O-])cc2)cc1 (configuration not stated) | -2.33% (inactive)
28 | COCCN1C(=O)N[C@@H](CCc2ccccc2)[C@H](C(C)=O)[C@H]1C | 0.9% (inactive)
29 | COc1ccc(CNC(=O)/C(C#N)=C/c2cccc(OC)c2OC)cc1 | 36.8% (active)
30 | Cc1noc(C)c1S(=O)(=O)Nc1cc(C(F)(F)F)ccc1N1CCOCC1 | -0.99% (inactive)
31 | O=C(NC(=S)Nc1ccc2oc(=O)ccc2c1)c1ccc(-c2cccc(Cl)c2Cl)o1 | 76.8% (active)
32 | COc1ccc(C)cc1N(C)C(=O)c1coc(=O)c2ccccc12 | 2.41% (inactive)
33 | CC(C)=CCCC1(C)C=Cc2c(ccc3c2[nH]c2cc(O)c(C)cc23)O1 (configuration not stated) | 46.1% (active)
34 | Cn1c(SCC(=O)N/N=C/c2ccc(O)c(O)c2)nc2ccccc21 | 20.8% (inactive)
35 | Cc1ccc(OCC(=O)Nc2ccc(C(=O)O)cc2NC(=O)COc2ccc(C)c(C)c2)cc1C | -6.86% (inactive)
36 | COc1ccc(-c2ccc(CCC(=O)O)n2-c2ccc(O)cc2)cc1 | -1.71% (inactive)
37 | CCC1CCCCN1S(=O)(=O)Cc1ccccc1Cl (configuration not stated) | -1.25% (inactive)
38 | COc1cc(N=Cc2c(O)c3ccccc3oc2=O)c(OC)cc1Cl | -0.88% (inactive)
39 | COC(=O)c1c(NC(=O)COc2ccc(Cl)cc2Cl)sc2c1CC(C)(C)NC2(C)C | 74.2% (active)
40 | Cc1cc2c(C)nc(N/N=C/c3ccccc3)nc2o1 | 4.19% (inactive)
41 | CCCCCCCCCCOC(=O)Cn1c(COc2ccc(C)cc2)[n+](C)c2ccccc21 | 41.7% (active)
42 | Cc1ccc(C)c(NC(=O)CN(C)C(=O)c2ccc3ncsc3c2)c1 | -1.06% (inactive)
43 | CS(=O)(=O)N(CC(=O)N/N=C/c1ccccn1)c1ccc(Oc2ccccc2)cc1 | 1.21% (inactive)
44 | O=C(NCc1ccccc1Cl)NC(=O)c1csc([N+](=O)[O-])c1 | -1.89% (inactive)

Row | SMILES | activation
45 | COc1ccc(S(=O)(=O)N(CC(=O)N/N=C/c2ccccc2C(=O)O)c2ccccc2OC)cc1 | -1.28% (inactive)
46 | CN(C)CCCN(C(=O)c1ccc(S(=O)(=O)N2CCCc3ccccc32)cc1)c1nc2ccc(F)cc2s1 | 20.8% (inactive)
47 | O=C(NCC(=O)N1CCN(c2ncc(C(F)(F)F)cc2Cl)CC1)c1ccc(Br)o1 | -1.88% (inactive)
48 | Cc1ccc(CN2CCN(/N=C/c3cccnc3)CC2)c(C)c1 | 1.33% (inactive)
49 | CC(C)NC(=O)CCCn1c(=S)[nH]c2cc3c(cc2c1=O)OCO3 | 0.7% (inactive)
50 | N#Cc1ccc(Oc2ccc(C(F)(F)F)cc2NC(=O)c2ccc(F)cc2)cc1 | 0.22% (inactive)
51 | CNC(=S)N/N=C/c1cn(Cc2ccc(C)cc2)c2ccccc12 | -0.8% (inactive)
52 | Cc1[nH]c(=O)c(C(=O)/C=C/c2ccccc2)c2c1CCCC2 | -0.32% (inactive)
53 | CN(c1cccc(NC(=O)c2ccc(CN3CCc4ccccc4C3)cc2)c1)S(C)(=O)=O | -1.68% (inactive)
54 | CCc1nn(-c2cc(Oc3cccc4ccccc34)nc(-c3ccccc3)n2)c(N)c1C#N | 79.6% (active)
55 | O=C(COC(=O)Cc1ccc(Br)cc1)Nc1c(F)c(F)c(F)c(F)c1F | 0.94% (inactive)
56 | CSc1nc(-c2ccccc2)nc(C(Cl)Cl)n1 | 31.3% (active)
57 | Cc1ccc(CSCCNC(=O)CN(c2ccc(F)cc2)S(C)(=O)=O)cc1 | -2.57% (inactive)
58 | CC1(C)Cc2ccccc2-c2[nH]c(=S)[nH]c(=O)c21 | -3.14% (inactive)
59 | c1ccc(-c2ccnc3nc(-n4cccc4)nn23)cc1 | 0.42% (inactive)
60 | COC(=O)c1sccc1NC(=O)COc1ccc(Cl)cc1 | -0.33% (inactive)
61 | Oc1cccc2ccc(/C=C/c3ccc(Br)s3)nc12 | 54.5% (active)
62 | Cc1cccc(NC(=O)CN2CCN(C(=O)C3CCN(C(=O)/C=C/c4ccccc4)CC3)CC2)c1C | -2.16% (inactive)
63 | CCCc1ccc(OCc2ccc(C(=O)N/N=C/c3cccc([N+](=O)[O-])c3)o2)c(OC)c1 | 35.5% (active)
64 | CSc1ccccc1NC(=O)C(C)N1C(=O)c2ccccc2S1(=O)=O (configuration not stated) | 0.16% (inactive)
65 | CCCOc1cccc(C(=O)Nc2nnn(CCC)n2)c1 | 0.81% (inactive)
66 | CCOc1ccc(S(=O)(=O)Nc2cccc(C(=O)NCC3(N4CCCCC4)CCCCC3)c2)cc1 | 66.6% (active)

Row | SMILES | activation
67 | CCCCCC(=O)Nc1ccc(C(=O)N/N=C/c2ccc([N+](=O)[O-])cc2)cc1 | 82.5% (active)
68 | CN(C)c1ccc(NC(=O)c2ccncc2)c2ccccc12 | -0.55% (inactive)
69 | CC(C)(C)OC(=O)C[C@@H]1C/C=C\C[C@@H](CC(=O)N[C@H](CO)Cc2ccccc2)C(=O)NC[C@@H](c2ccccc2)OC1=O | -1.85% (inactive)
70 | C=CC[C@@H](CC(=O)N[C@H](CO)Cc1ccccc1)C(=O)N[C@H](C)COC(=O)[C@@H](CC=C)Cc1ccc(F)cc1 | -2.99% (inactive)
71 | COc1ccccc1CNC(=O)c1ccc(Cl)c(S(=O)(=O)N2CCCC2)c1 | -2.56% (inactive)
72 | Cc1ccc(-n2c(O)c(C=Nc3ccc(S(=O)(=O)Nc4ncccn4)cc3)c3ccccc3c2=O)cc1C | -1.86% (inactive)
73 | C=CCN(CC=C)S(=O)(=O)c1ccc(C(=O)Nc2nc3c(s2)CCc2ccccc2-3)cc1 | 35.1% (active)
74 | Cc1cc(NC(=O)CSc2nc3ccccc3n2CC(C)C)no1 | -4.54% (inactive)
75 | Cc1ccc(SC(=O)COc2ccc(C)c(C)c2)cc1 | 65.8% (active)
76 | COc1ccc(C(=O)COC(=O)CNC(=O)c2cccs2)cc1Br | 0.35% (inactive)
77 | COCCCNC(=O)[C@H]1N2C(=O)c3ccccc3C2SC1(C)C (some centres not stated) | 5.98% (inactive)
78 | COC(=O)c1ccc(COc2ccc(/C=N/NC(=O)C(=O)Nc3ccc(OC)cc3)cc2OC)o1 | -0.77% (inactive)
79 | CNc1nc(Nc2ccc(C)c(Cl)c2)nc(N)c1[N+](=O)[O-] | 10.8% (inactive)
80 | Cc1ccc(C)c(NC(=O)c2ccc3nccnc3c2)c1 | 0.85% (inactive)
81 | O=C(NCc1ccc(Cl)cc1)C(=O)NCC1CCCN1S(=O)(=O)c1cccs1 (configuration not stated) | -4.11% (inactive)
82 | CCN(CC)CCn1c(/N=C/c2cc(Br)ccc2O)nc2ccccc21 | -2.54% (inactive)
83 | CCOC1CCCCC1NS(=O)(=O)c1ccc(Cl)cc1 (configuration not stated) | -1.12% (inactive)
84 | CCCc1nc2c(c(=O)c3ccccc3n2C)c(=O)n1C1CCCCCC1 | 32.4% (active)
85 | Cc1ccc(NC(=O)c2ccc(Oc3ncccn3)cc2)cc1 | 0.13% (inactive)
86 | COc1ccc(-c2nc3ccccc3n2CCC(C)C)cc1OC | -2.77% (inactive)
87 | COc1ccc(-c2c(NC(=O)c3ccco3)oc3ccc(Cl)cc3c2=O)cc1 | -2.76% (inactive)
